Reference: ChEMBL document CHEMBL1157436, “Efficient synthesis and neuroprotective effect of substituted 1,3-diphenyl-2-propen-1-ones” (2008)

What was measured:
Type in all cases: functional
[1] = DPPH radical scavenging activity at 100 uM
[2] = DPPH radical scavenging activity at 10 uM
[3] = DPPH radical scavenging activity at 200 uM
[4] = DPPH radical scavenging activity at 50 uM
BV-2 [5] = test: Inhibition of NO production in LPS-induced mouse BV2 microglia cells at 20 uM
Method in brief: (§1)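 BV-2 microglia were exposed to LPS (1 µg/mL) alone or with compound at 10 or 20 µM for 24 h at 37 °C. Nitrite was then measured in medium sampled at the end of incubation. Data are mean ± SE of three independent experiments, each run in triplicate.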

[6] = Neuroprotective effect against glutamate-induced toxicity in ICR mouse cultured cortical neurons assessed as cell viability at 10 uM; settings: Cortical neurone, read-out: Activity
Method in brief: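 Cultured cortical neurons were co-treated with 60 µM glutamate and compound for 24 h at 37 °C. WST-1 was then added at 1:10 in the conditioned medium for 2 h at 37 °C. Formazan absorbance was read at 450 nm against a 650 nm reference and normalized to untreated control wells. Data are mean ± SE of three independent experiments in triplicate.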

BV-2 [7] = test: Inhibition of NO production in LPS-induced mouse BV2 microglia cells at 10 uM; method in brief: as §1

Row | Structure (SMILES) | Activity [1] | Activity [2] | Activity [3] | Activity [4] | Activity (BV-2 [5]) | viability at 10 µM [6] | Activity (BV-2 [7])
1 | COc1cc(/C=C/C=O)ccc1O | 0.43% | 2.37% | 10.6% | 0.28% |  |  | 
2 | COc1cc(/C=C/C(=O)c2ccc3c(c2)OCO3)ccc1O | 14.1% | 7.9% | 25.1% | 12% | 11.32 µM | 79% | 12.63 µM
3 | COc1ccc(/C=C/C(=O)c2ccc3c(c2)OCO3)cc1O | 9.63% | 8.75% | 11% | 9.14% | 12.44 µM | 69% | 21.3 µM
4 | COc1cccc(/C=C/C(=O)c2cc(F)c(F)c(F)c2)c1O | 5.5% | 3.08% | 6.81% | 3.28% | 14.72 µM | 71% | 18.05 µM
5 | COc1cccc(/C=C/C(=O)c2ccccc2)c1O | 7.94% | 5.4% | 11% | 6.09% | 15.69 µM | 58% | 17.62 µM
6 | COc1ccc(/C=C/C(=O)c2ccc3c(c2)OCO3)cc1OC | 1.75% | 3.27% | 1.56% | 1.95% | 20.6 µM | 61% | 25.69 µM
7 | COc1ccc(/C=C/C(=O)c2cc(F)c(F)c(F)c2)cc1O | 3.25% | 1.99% | 5.29% | 2.71% | 22 µM | 63% | 25.07 µM
8 | COc1ccc(/C=C/C(=O)c2ccc(OC)c(F)c2)cc1O | 2.73% | 1.55% | 5.02% | 1.68% | 19.98 µM | 80% | 23.4 µM
9 | COc1ccc(/C=C/C(=O)c2ccccc2)cc1O | 2.05% | 1.26% | 5.38% | 1.46% | 16.04 µM | 67% | 18.93 µM
10 | COc1cc(/C=C/C(=O)c2ccc(OC)c(F)c2)ccc1O | 28.4% | 17.8% | 37.5% | 18.9% | 6.23 µM | 79% | 14.21 µM
11 | COc1ccc(C(=O)/C=C/c2cccc(OC)c2O)cc1F | 2.42% | 1.74% | 2.87% | 1.14% | 14.19 µM | 75% | 19.55 µM
12 | COc1cccc(/C=C/C(=O)c2ccc3c(c2)OCO3)c1O | 18.6% | 13.9% | 22.2% | 14.9% | 16.44 µM | 56% | 22.62 µM
13 | Cc1c(C)c2c(c(C)c1O)CCC(C)(C(=O)O)O2 (stereo not drawn) | 62.4% | 12.1% | 78.2% | 30.2% |  |  | 
14 | COc1cc(/C=C/C(=O)c2ccccc2)ccc1O | 14.4% | 7.53% | 22.6% | 11.8% | 13.16 µM | 62% | 16.14 µM
15 | Oc1ccc(/C=C/c2cc(O)cc(O)c2)cc1 | 28.4% | 9.45% | 33.8% | 8.44% |  |  | 
16 | COc1cc(/C=C/C(=O)c2cc(F)c(F)c(F)c2)ccc1O | 32% | 22.9% | 38% | 23.5% | 12.11 µM | 61% | 19.82 µM
